Results: ChEMBL document CHEMBL4342473, “Lead Optimization of Benzoxazolone Carboxamides as Orally Bioavailable and CNS Penetrant Acid Ceramidase Inhibitors” (J Med Chem, 2020)
Active and inactive are the calls of the source. The calls are words filed in the database; no cut-off is given here.

What was measured:
[1] = target: T1, Sphingomyelin phosphodiesterase (Homo sapiens) (UniProt P17405); test: Inhibition of human full length ASM at 1 to 10 uM using HMU-PC as fluorogenic substrate incubated for 45 mins by fluorescence based assay
T1 sequence (whole entry): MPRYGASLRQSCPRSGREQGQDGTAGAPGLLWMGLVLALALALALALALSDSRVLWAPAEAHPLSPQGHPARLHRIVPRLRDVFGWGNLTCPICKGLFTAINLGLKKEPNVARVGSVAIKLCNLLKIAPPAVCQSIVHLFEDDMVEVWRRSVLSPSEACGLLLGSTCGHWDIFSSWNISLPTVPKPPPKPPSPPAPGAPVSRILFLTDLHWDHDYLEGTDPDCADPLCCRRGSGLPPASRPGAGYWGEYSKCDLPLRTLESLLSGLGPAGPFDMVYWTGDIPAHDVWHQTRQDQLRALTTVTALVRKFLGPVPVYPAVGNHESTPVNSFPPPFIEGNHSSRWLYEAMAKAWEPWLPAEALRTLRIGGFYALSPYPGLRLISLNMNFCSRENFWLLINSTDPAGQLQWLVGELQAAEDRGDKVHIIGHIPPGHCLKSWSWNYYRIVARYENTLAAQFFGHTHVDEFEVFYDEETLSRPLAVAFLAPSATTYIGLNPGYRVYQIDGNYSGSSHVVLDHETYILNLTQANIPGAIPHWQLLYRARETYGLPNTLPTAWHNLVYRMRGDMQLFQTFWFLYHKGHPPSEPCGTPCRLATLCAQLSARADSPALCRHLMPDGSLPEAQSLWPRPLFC

[2] = target: T2, Lysosomal acid glucosylceramidase (Homo sapiens) (UniProt P04062); test: Inhibition of human full length GCase at 1 to 10 uM using 4-MUG as fluorogenic substrate incubated for 15 mins by fluorescence based assay
T2 sequence (whole entry): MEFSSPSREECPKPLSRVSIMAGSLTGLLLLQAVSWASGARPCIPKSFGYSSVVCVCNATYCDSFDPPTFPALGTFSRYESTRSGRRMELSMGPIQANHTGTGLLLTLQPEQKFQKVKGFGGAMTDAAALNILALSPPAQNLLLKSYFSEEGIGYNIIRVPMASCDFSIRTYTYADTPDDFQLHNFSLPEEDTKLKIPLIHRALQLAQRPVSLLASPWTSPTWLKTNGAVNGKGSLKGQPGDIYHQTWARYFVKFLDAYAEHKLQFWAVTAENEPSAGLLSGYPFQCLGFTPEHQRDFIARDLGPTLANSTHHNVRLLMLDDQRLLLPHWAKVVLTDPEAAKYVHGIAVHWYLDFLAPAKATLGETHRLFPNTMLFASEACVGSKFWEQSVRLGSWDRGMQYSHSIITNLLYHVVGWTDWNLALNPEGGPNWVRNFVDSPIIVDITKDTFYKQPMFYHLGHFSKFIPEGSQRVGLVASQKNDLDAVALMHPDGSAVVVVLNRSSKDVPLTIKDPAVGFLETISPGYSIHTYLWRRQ

[3] = target: T3, Acid ceramidase (Homo sapiens) (UniProt Q13510); test: Inhibition of acid ceramidase in human SH-SY5Y cells assessed as increase in intracellular accumulation of Cer (d18:0/16:0) at 10 uM measured up to 6 hrs by LC/MS analysis; type: cell-based
T3 sequence (whole entry): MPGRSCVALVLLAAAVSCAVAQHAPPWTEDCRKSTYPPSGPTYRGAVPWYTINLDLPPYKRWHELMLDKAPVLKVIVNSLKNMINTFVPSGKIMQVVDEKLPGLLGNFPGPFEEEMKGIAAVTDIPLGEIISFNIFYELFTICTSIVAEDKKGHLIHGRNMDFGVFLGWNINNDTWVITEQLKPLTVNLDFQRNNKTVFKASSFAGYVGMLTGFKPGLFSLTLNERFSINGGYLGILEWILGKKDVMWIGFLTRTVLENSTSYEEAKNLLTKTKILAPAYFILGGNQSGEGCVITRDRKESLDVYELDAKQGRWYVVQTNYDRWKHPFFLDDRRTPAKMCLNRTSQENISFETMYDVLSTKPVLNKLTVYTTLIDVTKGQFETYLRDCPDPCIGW
Summary of the method: (§1)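 Human neuroblastoma SH-SY5Y cells incubated with compound at 10 μM for 30 min, 1 h, 3 h and 6 h; AC activity by LC/MS-based activity assay; Cer (d18:0/16:0), Cer (d18:1/16:0), sphingosine, SM (d18:1/16:0) and HexCer (d18:1/16:0) quantified by LC/MS.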

[4] = target: T3, Acid ceramidase (Homo sapiens); test: Inhibition of acid ceramidase in human SH-SY5Y cells assessed as decrease in sphingosine level at 10 uM measured up to 6 hrs by LC/MS analysis; type: cell-based; summary of the method: as §1
[5] = target: T3, Acid ceramidase (Homo sapiens); test: Inhibition of acid ceramidase in human SH-SY5Y cells assessed as change in intracellular accumulation of SM (d18:1/16:0) up to 10 uM measured after 3 hrs by LC/MS analysis; type: cell-based
Summary of the method: (§2)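 SH-SY5Y neuroblastoma cells exposed 3 h to 1, 2.5, 5 and 10 μM; AC activity by LC/MS-based assay; ceramide species, sphingosine, SM and HexCer (d18:1/16:0) quantified by LC/MS; means ± S.E.M. of at least six determinations, experiment repeated twice.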

[6] = target: T3, Acid ceramidase (Homo sapiens); test: Inhibition of acid ceramidase in human SH-SY5Y cells assessed as change in intracellular accumulation of HexCer (d18:1/16:0) up to 10 uM measured after 3 hrs by LC/MS analysis; type: cell-based; summary of the method: as §2
[7] = Toxicity in C57BL/6 mouse assessed as clinical abnormalities at 20 to 120 mg/kg, ip administered for 4 days; type: organism-based; settings: in vivo, 96 h
[8] = Unbound plasma concentration in twitcher mouse model of Krabbe's disease at 90 mg/kg, ip administered once daily for 20 days measured 1 hr post-last dose; type: ADME, organism-based; settings: in vivo
Summary of the method: (§3)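 Twitcher mice dosed i.p. once daily for 20 days, sacrificed 1 h after last dose (day 20); drug measured in plasma and brain; unbound levels from unbound fractions (mean of two technical replicates); N = 3 males + 3 females per group.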

[9] = Unbound drug level in brain of twitcher mouse model of Krabbe's disease at 30 mg/kg,ip administered once daily for 20 days measured 1 hr post-last dose; type: ADME, organism-based; settings: in vivo; summary of the method: as §3
[10] = target: T3, Acid ceramidase (Homo sapiens); test: Inhibition of acid ceramidase in human SH-SY5Y cells assessed as change in intracellular accumulation of SM (d18:1/16:0) at 10 uM measured up to 6 hrs by LC/MS analysis; type: cell-based; summary of the method: as §1
[11] = Ratio of unbound drug level in brain of C57BL/6J/129SvEV mouse model of Gaucher's disease at 90 mg/kg, ip administered once daily for 14 days measured 1 hr post-last dose to EC50 for inhibition of acid ceramidase in Krabbe's disease patient-derived primary fibroblasts; type: organism-based; settings: in vivo
Summary of the method: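 Gaucher-model 4L;C* mice (N = 4–8, mixed sexes) got 30 or 90 mg kg–1 i.p. once daily for 14 days from postnatal day 5 and were sacrificed 1 h after the day-14 dose. Compound levels were measured in plasma and brain, and unbound brain level came from brain fraction unbound (two technical replicates). The reference EC50 was from Krabbe patient primary fibroblasts incubated 2 h across concentrations (two independent experiments, duplicates).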

## CC(C)CNC(=O)n1c(=O)oc2cc(C3CCN(C)CC3)ccc21
[1]
  inhibition: inactive
[2]
  inhibition: inactive
[3]
  inhibition: Active
[4]
  inhibition: Active
[5]
  inhibition: inactive
[6]
  inhibition: inactive
[7]
  Activity: Non-Toxic
[8]
  Cp(f): 520 nM
[9]
  Drug uptake(free): 0.8 µM
[10]
  inhibition: inactive
[11]
  Ratio: 6.4
